Assay outcomes (PubChem)
An excerpt weighted towards active compounds, which were near 0.63% of everything screened.
zfTRPN1 agonist = zebrafish TRPN1 channel agonists, primary screen, cell-based, HEK293, calcium fluorescence; AID 1424, 2008; activation, % at 3 µM; HEK293 zebrafish TRPN1-YFP, Fluo-8 calcium fluorescence; 100% = response to 87 µM carbachol; hit rate 0.18% among 220,000;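 active = activation above its plate's cutoff, the mean activation of test wells on that plate plus 3 SD, cut at about 19% in these data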;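 also: 0% = DMSO alone and 100% = 87 µM carbachol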
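Material: zebrafish TRPN1-YFP in HEK293 cells; Doses: single test compound dose, 3 µM nominal, 0.3% DMSO; Timing: dye loading 1 h at 37 °C, then 30 min room temperature; Technique: intracellular calcium fluorescence with Fluo-8; Benchmarks: high carbachol 87 µM, low DMSO alone.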
IDE inh = human IDE inhibitors in live cells, primary screen, fluorescence polarization, HEK cells, FAbetaB substrate | Insulin-degrading enzyme (Homo sapiens), P14735 | FAbetaB cleavage | inhibition, % at 5.59 µM | AID 434962, 2010 | hit rate 0.41% among 320,000;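 active = percent inhibition above the average of all tested compounds plus 3 SD, set per screening campaign, cut at about 16% in these data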;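 also: IDE supplied by intact live HEK cells; FP after avidin binding of uncleaved biotin substrate so inhibition keeps polarization high; 0% = DMSO wells and 100% = 60 µM reference IDE inhibitor Ii1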
Target sequence (P14735 whole entry, looked up): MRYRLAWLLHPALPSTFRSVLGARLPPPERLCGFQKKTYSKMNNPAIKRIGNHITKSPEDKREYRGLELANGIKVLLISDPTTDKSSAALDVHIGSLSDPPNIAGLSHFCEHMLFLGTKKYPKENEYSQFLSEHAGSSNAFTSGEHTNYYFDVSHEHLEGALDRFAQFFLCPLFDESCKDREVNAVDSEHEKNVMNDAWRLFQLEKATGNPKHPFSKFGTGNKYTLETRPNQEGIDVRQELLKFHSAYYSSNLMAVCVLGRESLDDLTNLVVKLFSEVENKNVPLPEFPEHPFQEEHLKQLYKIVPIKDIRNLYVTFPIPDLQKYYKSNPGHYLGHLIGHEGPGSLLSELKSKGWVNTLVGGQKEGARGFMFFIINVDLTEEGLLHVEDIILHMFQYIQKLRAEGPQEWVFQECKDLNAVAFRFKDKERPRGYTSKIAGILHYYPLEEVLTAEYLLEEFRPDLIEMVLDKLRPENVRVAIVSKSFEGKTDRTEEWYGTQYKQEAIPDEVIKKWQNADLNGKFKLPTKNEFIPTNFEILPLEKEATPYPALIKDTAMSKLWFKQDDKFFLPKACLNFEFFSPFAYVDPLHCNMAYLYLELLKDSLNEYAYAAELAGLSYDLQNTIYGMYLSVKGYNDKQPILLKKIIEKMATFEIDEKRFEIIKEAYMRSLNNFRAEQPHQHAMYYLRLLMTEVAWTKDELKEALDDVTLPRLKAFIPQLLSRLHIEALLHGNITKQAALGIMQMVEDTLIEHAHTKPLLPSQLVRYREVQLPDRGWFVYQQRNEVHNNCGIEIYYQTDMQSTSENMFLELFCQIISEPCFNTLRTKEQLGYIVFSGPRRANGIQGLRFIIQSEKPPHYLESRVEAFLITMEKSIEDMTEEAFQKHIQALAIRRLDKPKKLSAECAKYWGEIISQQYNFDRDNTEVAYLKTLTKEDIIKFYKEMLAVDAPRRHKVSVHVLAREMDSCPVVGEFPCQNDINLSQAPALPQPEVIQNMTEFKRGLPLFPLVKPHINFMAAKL
TRPML3 ag = human TRPML3 channel agonists, primary screen, cell-based, HEK293 TRPML3-YFP, Fluo-8 calcium fluorescence, 3 µM | Mucolipin-3 (Homo sapiens), Q8TDD5 | 100% = the carbachol control signal | activation, % at 3 µM | hit rate 0.29% among 220,000 | AID 1448, 2008;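 active = activation above its plate's cutoff, the mean activation of the plate's test wells plus 3 SD, cut at about 12% in these data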;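 also: 0% = DMSO only wells and 100% = carbachol wells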
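Test system – HEK293 line with stable expression of human TRPML3-YFP channel · Control set – carbachol 87 µM final as high control (100%), DMSO as low control (0%) · Signal – Fluo-8 calcium dye fluorescence, ex 470-495, em 515-575 nm · Incubation – 1-h 37 °C dye load, 5-s basal, 120-s post-compound reads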
IDE cell activ = human IDE activators in live cells, primary screen, fluorescence polarization, HEK cells, FAbeta-B substrate | Insulin-degrading enzyme (Homo sapiens), P14735 | FAbeta-B cleavage; 0% vehicle, 100% cell-free pure enzyme wells | activation, % at 5.96 µM | hit rate 0.073% among 340,000 | AID 493087, 2011;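 active = activation above the mean of all tested compounds plus 3 SD, set per screening campaign, cut at about 17% in these data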
TRPN1 counter = zebrafish TRPN1 channel agonists, counter-screen for TRPML3 agonist project, cell-based, HEK293 TRPN1-YFP, Fluo-8 calcium; shares compounds with TRPML3 ag; Fluo-8 calcium fluorescence; scaled: carbachol wells 100%, DMSO wells 0%; activation, % at 3 µM; hit rate 10% among 310; AID 1525, 2009;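 active = mean activation over replicates above a set limit taken from the earlier TRPN1 channel primary screen, cut at about 19% in these data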;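 also: 100% = carbachol and 0% = 0.3% DMSO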
TRPML3 ag conf = human TRPML3 channel agonists, confirmation, cell-based, HEK293 TRPML3-YFP, Fluo-8 calcium, triplicate; shares compounds with TRPML3 ag; Fluo-8 calcium fluorescence; 100% set by carbachol, 0% by DMSO; activation, % at 3 µM; hit rate 80% among 310;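 active = activation above a set limit derived from the earlier primary screen, cut at about 12% in these data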
Numbers without * were called inactive; . = no result shown.

SMILES	zfTRPN1 agonist	IDE inh	TRPML3 ag	IDE cell activ	TRPN1 counter	TRPML3 ag conf
COc1ccc(N(C)C(=O)c2ccc3nc(-c4ccccc4)c(-c4ccccc4)nc3c2)cc1	1	7	0	4	.	.
CC1=CC(C)(C)N(S(=O)(=O)c2ccc(C)cc2)c2cc(C)ccc21	-2	4	1	-2	.	.
CCCCC(CC)C(=O)Nc1ncc([N+](=O)[O-])s1 (configuration not stated)	14	4	13*	1	16	6
COc1ccc(CNC(=O)CSc2nc3ccccc3n2C(C)=O)cc1	.	-6	.	1	.	.
CC(=O)NC(Cc1ccccc1)C(=O)OCC(=O)c1ccc(Cl)cc1 (configuration not stated)	-1	7	0	4	.	.
Cc1cccc(-c2noc(CN(C(C)C)S(=O)(=O)c3ccc(F)cc3)n2)c1	2	2	75*	1	0	56*
O=C(c1ccco1)N1CCN(C(=O)C2Cc3ccccc3CN2S(=O)(=O)c2ccc(F)cc2)CC1 (configuration not stated)	0	1	1	-1	.	.
CC1CCN(S(=O)(=O)c2ccc(Br)s2)CC1	-1	-1	20*	0	-2	19*
Cc1cc(N/N=C/c2c[nH]c3ccccc23)c2ccccc2n1	0	-1	0	3	.	.
Cc1cc(C(C)c2ccccc2)c(O)c(CN2CCOCC2)c1C (configuration not stated)	0	-1	16*	-3	-2	33*
O=S(=O)(c1ccccc1)C1(S(=O)(=O)c2ccccc2)CCCC1	2	0	18*	5	1	29*
CCN(CC)c1ccc(NC(=O)COc2ccc(N(C)S(=O)(=O)c3cccs3)cc2)cc1	-1	1	14*	-1	1	28*
CCCCn1c(N)c(N(CC(C)C)C(=O)c2ccc(F)c(S(=O)(=O)N3CCOCC3)c2)c(=O)[nH]c1=O	.	6	.	5	.	.
COc1ccc(/C=C2\SC(=S)N(c3cccnc3)C2=O)cc1	2	-1	1	0	.	.
CCC(C)NC(=O)C1CC(=O)N(CCc2ccc(F)cc2)C1 (configuration not stated)	.	0	.	6	.	.
COC1=C/C(=C/c2c(N)n3nc(-c4ccc(C)cc4)sc3nc2=O)C=CC1=O	-1	.	0	-73	.	.
CCN(CC)C(=S)SCC(=O)NC12CC3CC(CC(C3)C1)C2	0	5	12*	-1	0	28*
CCOC(=O)c1sc(=S)n(C)c1NC(=O)c1ccc(OC)cc1	0	1	0	4	.	.
CCN(C(=O)COC(=O)c1ccc([N+](=O)[O-])o1)C1CCCCC1	.	3	.	1	.	.
CN(c1ccc(OCc2nnc(-c3ccccc3)o2)cc1)S(=O)(=O)c1ccccc1	1	-2	40*	4	2	37*
CSc1nsc(/C=C/Nc2ccc(Cl)cc2)c1C#N	1	3	6	-6	.	.
CCCOc1cc(N(CC)CC)ccc1/C=C(/C#N)c1nc2ccc(C)cc2[nH]1	18	105*	13*	-102	24*	13*
COc1ccc([C@H]2CC(=O)C=C(c3ccc(CNC(=O)OC(C)(C)C)cc3)C2)cc1	.	1	.	4	.	.
CC(C)N(C(=O)c1ccc2nc(-c3ccccc3)c(-c3ccccc3)nc2c1)C(C)C	-1	1	84*	3	-1	104*
O=C(NC1CCS(=O)(=O)C1)c1cc(-c2ccccc2)nc2ccccc12 (configuration not stated)	2	-4	-2	2	.	.
SMILES	zfTRPN1 agonist	IDE inh	TRPML3 ag	IDE cell activ	TRPN1 counter	TRPML3 ag conf
S=C1CCC(c2ccc(Cl)cc2)=NN1c1ccccc1	-2	-8	16*	-7	-2	9
Cc1ccc(CC(=O)Nc2ncc([N+](=O)[O-])s2)cc1	13	-1	8	7	.	.
CC(=O)Nc1ccc(N2Cc3ccccc3C2)cc1	.	7	.	5	.	.
FC(F)Sc1ccc(NC(=S)NC2CCCC2)cc1	17	2	12*	3	20*	7
O=C(Nc1ccncc1)Nc1ccc(F)c(Cl)c1	7	5	12*	3	10	9
Cc1ccc(S(=O)(=O)N2C(=S)SCC2(C)C)cc1	2	.	28*	.	3	47*
CCCN1C(=O)/C(=C/c2c(NCCCOC(C)C)nc3c(C)cccn3c2=O)SC1=S	3	-2	1	0	.	.
CCN(CC)C(=O)CSc1nnc(SC(C)C(=O)NC2CC2)s1 (configuration not stated)	.	-1	.	1	.	.
CC(C)[C@H](NS(=O)(=O)c1ccc2c(c1)OCCO2)C(=O)OCC(=O)Nc1cccc(Cl)c1Cl	0	-2	20*	3	1	33*
Cc1ccc(S(=O)(=O)N2CCN(C)CC2)c(C)c1N(C)S(=O)(=O)c1ccc(Cl)cc1	1	1	77*	0	5	58*
Cc1ccc(S(=O)(=O)N2CCC(=O)N(C(COCc3ccc(C(F)(F)F)cc3)C(C)C)CC2)cc1 (configuration not stated)	1	-1	55*	2	0	77*
C=CCOc1ccc2c(c1)c(S(=O)(=O)c1ccc(C)cc1)cn2COC	1	2	127*	-2	0	139*
CN(N)C(=S)Nc1ccc(Cl)cc1	-2	4	-1	0	.	.
COc1cc(C(=O)NNC(=S)NC(=O)c2ccc(Cl)cc2)cc(OC)c1OC	6	-2	13*	-5	44*	36*
COc1cccc(OCCNC(=O)Nc2cc(F)c(F)cc2Cl)c1	-1	11	0	-5	.	.
O=C(CN1C(=O)c2ccccc2S1(=O)=O)Nc1ccc(S(=O)(=O)Nc2ncccn2)cc1	.	.	.	5	.	.
